One test deals with Glutamate NMDA receptor. In words: Inhibition of [3H]MK-801 binding to NMDA receptor of rat cerebral cortical synaptic membrane.
Test [1] relates to Mus musculus. The test can be described thus: Percentage protection against NMDA-induced lethality in mice by the compound at 20 mg/Kg administered ip 60 mins before iv administration of NMDA in the lethal dose of 90 mg/Kg. In kind it is functional. Put shortly: (§1)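 Male ddY mice (20-28 g), groups of 10, given test compound in saline by intraperitoneal injection. 60 min later they were challenged with a lethal intravenous dose of NMDA (90 mg/kg) in saline. The read-out is protection from NMDA-induced death.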

The subject of test [2] is Mus musculus. In words: Percentage protection against NMDA-induced lethality in mice by the compound at 40 mg/Kg administered ip 60 mins before iv administration of NMDA in the lethal dose of 90 mg/Kg. In kind it is functional. The gist of the method:
as §1

Structures are written as SMILES.

Consider `CCOC(=O)[C@@]1(c2ccccc2)C[C@H]1CN`, for which, on Glutamate NMDA receptor, the IC50 is above 100 µM. As for `CCN(CC)C(=O)[C@@]1(c2ccccc2)C[C@H]1CCN`, the Protection in the test on Mus musculus [1] was 30%; in the test on Mus musculus [2], 20%. The compound also showed an IC50 at Glutamate NMDA receptor of 10 µM. On Glutamate NMDA receptor, `CCN(CC)C(=O)[C@@]1(c2ccccc2)C[C@H]1C=O` returned an IC50 above 100 µM. On the same count and under the same terms, then `CCN(CC)C(=O)[C@@]1(c2ccccc2)C[C@H]1Cn1ccnc1C`, with above 100 µM.

For the compound `CCN(CC)C(=O)[C@@]1(c2ccccc2)C[C@H]1CN(C)C`, the Protection with Mus musculus [1] was found to be 10%; in the test with Mus musculus [2], 40%. This compound showed an IC50 at Glutamate NMDA receptor of 88 µM.

In the case of `CCN(CC)C(=O)[C@@]1(c2ccccc2)C[C@H]1CN=[N+]=[N-]`, the half-maximal inhibitory concentration (IC50) at Glutamate NMDA receptor was above 100 µM. With `NC[C@@H]1C[C@@]1(C(=O)O)c1ccccc1`, at Glutamate NMDA receptor, the IC50 is above 100 µM. The same measure, in the same setting: the same measure for `CCN(CC)C(=O)[C@@]1(c2ccccc2)C[C@H]1CO`: above 100 µM. As for `CCN(CC)C(=O)[C@@]1(c2ccccc2)C[C@H]1CN` [LEVOMILNACIPRAN], the figures for the Protection in the test with Mus musculus [1] and with Mus musculus [2] were 60% and 100%, respectively. Also, on Glutamate NMDA receptor, the IC50 was 6.3 µM. The like results for `CCN(CC)C(=O)[C@@]1(c2ccccc2)C[C@H]1CNC` were, in that order, 20%, 30% and 13 µM.

In general, IC50 refers to the midpoint of a concentration-inhibition curve. Low readings indicate higher potency, high ones lower potency.

For the origin of these results see ChEMBL document CHEMBL1128490, “(+/-)-(Z)-2-(aminomethyl)-1-phenylcyclopropanecarboxamide derivatives as a new prototype of NMDA receptor antagonists” (J Med Chem, 1995).
